Each structure is given as a SMILES string.

One test has as its target Cannabinoid receptor 2 (Homo sapiens, UniProt P34972). The test can be described thus: Displacement of [3H]CP-55940 from human recombinant CB2 receptor expressed in HEK293 cell membrane. Format: cell membranes.
For test [1], the target named is T1, Transient receptor potential cation channel subfamily V member 1 (Homo sapiens, UniProt Q8NER1). The test can be described thus: Agonist activity at human recombinant TRPV1 expressed in HEK293 cells assessed as increase in intracellular calcium level. Format: functional, cell-based. In a few lines:
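Stably transfected HEK-293 cells loaded 1 h at 25 °C with 4 µM Fluo-4 AM, washed, resuspended in Tyrode's buffer pH 7.4. Efficacy relative to 4 µM ionomycin. EC50 is the concentration giving half-maximal [Ca2+]i rise, by sigmoidal fit. At least triplicate.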

The target in test [2] is Cannabinoid receptor 1 (Mus musculus, UniProt P47746). Put plainly: Agonist activity at CB1 receptor expressed in mouse brain membrane by [35S]GTPgammaS binding assay. Format: functional, cell membranes. The method, boiled down:
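Mouse brain membranes (10 µg/mL) preincubated 30 min at 30 °C with adenosine deaminase 0.5 U/mL, in Tris buffer with MgCl2, EDTA, NaCl, DTT, 0.1% BSA, 0.1 nM [35S]GTPγS, 30 µM GDP; compounds 60 min at 30 °C. Nonspecific with 30 µM GTPγS. Filtration, scintillation counting. 0.1% DMSO vehicle. Basal subtracted; EC50 and Emax by sigmoid nonlinear regression.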

Test [3] deals with T1, Transient receptor potential cation channel subfamily V member 1. Put plainly: Agonist activity at human recombinant TRPV1 expressed in HEK293 cells assessed as increase in intracellular calcium level relative to ionomycin. Format: functional, cell-based. In a few lines: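 Stably transfected HEK-293 cells loaded 1 h at 25 °C with 4 µM Fluo-4 AM, washed, resuspended in Tyrode's buffer pH 7.4. Fluorescence (ex 488/em 516 nm) read at 25 °C with stirring, before and after compound at various concentrations. Efficacy relative to 4 µM ionomycin. EC50 is the concentration giving half-maximal [Ca2+]i rise, by sigmoidal fit. At least triplicate.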

The target in test [4] is Cannabinoid receptor 1 (Homo sapiens, UniProt P21554). Put plainly: Displacement of [3H]CP-55940 from human recombinant CB1 receptor expressed in HEK293 cell membrane. Format: cell membranes.
Chain of Cannabinoid receptor 1 (Homo sapiens, UniProt P21554) (P21554 whole entry): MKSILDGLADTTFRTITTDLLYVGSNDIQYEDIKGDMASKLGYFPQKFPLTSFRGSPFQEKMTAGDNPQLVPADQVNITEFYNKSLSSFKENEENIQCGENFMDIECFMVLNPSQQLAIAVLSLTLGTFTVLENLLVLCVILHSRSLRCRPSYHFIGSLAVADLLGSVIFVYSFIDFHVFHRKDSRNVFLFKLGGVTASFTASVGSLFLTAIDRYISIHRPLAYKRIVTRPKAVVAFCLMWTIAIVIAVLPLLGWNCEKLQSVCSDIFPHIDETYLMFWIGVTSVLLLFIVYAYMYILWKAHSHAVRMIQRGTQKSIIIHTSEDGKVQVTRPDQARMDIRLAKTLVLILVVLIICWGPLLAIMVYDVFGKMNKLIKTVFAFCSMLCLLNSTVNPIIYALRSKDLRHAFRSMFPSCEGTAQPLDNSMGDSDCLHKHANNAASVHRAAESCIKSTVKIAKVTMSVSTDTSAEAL

Chain of Cannabinoid receptor 2 (P34972 whole entry): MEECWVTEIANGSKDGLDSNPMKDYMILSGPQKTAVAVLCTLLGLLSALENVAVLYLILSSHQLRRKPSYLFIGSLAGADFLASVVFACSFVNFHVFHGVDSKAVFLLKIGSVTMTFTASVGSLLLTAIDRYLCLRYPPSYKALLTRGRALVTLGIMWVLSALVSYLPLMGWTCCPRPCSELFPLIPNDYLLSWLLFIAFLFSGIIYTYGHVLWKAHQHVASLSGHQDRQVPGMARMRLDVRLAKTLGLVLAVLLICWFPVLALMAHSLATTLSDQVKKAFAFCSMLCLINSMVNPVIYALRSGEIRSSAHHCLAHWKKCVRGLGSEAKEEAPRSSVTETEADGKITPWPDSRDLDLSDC
T1 sequence (Q8NER1 whole entry): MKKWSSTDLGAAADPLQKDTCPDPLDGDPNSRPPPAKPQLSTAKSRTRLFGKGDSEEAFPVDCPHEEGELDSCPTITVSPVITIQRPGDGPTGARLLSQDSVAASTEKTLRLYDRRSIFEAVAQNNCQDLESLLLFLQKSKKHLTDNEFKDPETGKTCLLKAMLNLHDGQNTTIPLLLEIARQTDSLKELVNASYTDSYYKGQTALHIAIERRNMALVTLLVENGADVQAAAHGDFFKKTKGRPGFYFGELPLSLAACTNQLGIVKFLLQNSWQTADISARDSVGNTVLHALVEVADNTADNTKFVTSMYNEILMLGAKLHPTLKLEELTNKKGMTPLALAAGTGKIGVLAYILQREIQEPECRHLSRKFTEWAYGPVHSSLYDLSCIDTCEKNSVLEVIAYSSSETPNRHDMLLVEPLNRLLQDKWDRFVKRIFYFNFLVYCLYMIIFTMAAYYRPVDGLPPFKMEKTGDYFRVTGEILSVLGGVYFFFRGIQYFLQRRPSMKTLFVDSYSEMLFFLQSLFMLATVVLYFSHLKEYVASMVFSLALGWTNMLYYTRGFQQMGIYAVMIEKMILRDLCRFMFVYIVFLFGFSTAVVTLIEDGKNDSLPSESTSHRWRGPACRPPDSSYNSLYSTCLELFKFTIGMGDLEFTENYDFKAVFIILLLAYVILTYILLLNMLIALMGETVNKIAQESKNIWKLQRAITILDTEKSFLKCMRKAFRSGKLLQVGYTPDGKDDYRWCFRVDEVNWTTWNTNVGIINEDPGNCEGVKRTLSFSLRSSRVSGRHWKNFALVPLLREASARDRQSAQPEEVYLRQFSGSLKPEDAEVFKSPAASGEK
Chain of Cannabinoid receptor 1 (Mus musculus, UniProt P47746) (P47746 whole entry): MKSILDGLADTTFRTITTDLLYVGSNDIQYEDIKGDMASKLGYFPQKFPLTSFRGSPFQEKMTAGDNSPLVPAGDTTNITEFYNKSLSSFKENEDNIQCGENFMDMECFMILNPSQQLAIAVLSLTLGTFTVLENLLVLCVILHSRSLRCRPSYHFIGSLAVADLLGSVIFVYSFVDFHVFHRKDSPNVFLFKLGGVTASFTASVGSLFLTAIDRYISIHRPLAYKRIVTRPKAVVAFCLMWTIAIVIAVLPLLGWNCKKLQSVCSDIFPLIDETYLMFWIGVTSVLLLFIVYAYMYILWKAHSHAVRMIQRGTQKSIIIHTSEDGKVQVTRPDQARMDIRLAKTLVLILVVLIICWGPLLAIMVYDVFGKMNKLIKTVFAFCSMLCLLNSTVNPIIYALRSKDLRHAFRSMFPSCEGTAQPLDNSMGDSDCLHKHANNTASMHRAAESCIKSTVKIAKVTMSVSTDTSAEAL

For the compound `CCCCCCCC/C=C\CCCCCCCC(=O)N[C@@H]1C[C@@H]1O` [listing 1 of 2 here], the inhibition constant (Ki) at Cannabinoid receptor 2 was 2040 nM. For the same compound, the half-maximal effective concentration (EC50) in test [1] was found to be 150 nM.

Turning to `CCCCCCCC/C=C\CCCCCCCC(=O)N[C@@H]1C[C@H]1O` [listing 1 of 2 here], at Cannabinoid receptor 2, the Ki amounted to 4410 nM. Also, the EC50 in test [1] stood at 13 nM.

Regarding `CCCCC/C=C\C/C=C\C/C=C\C/C=C\CCCC(=O)N[C@@H]1C[C@@H]1O` [listing 1 of 2 here], at Cannabinoid receptor 2, the inhibition constant (Ki) was determined as 200 nM. Also, in test [1], the EC50 was determined as 610 nM.

Turning to `CCCCC/C=C\C/C=C\C/C=C\C/C=C\CCCC(=O)N[C@@H]1C[C@H]1O` [listing 1 of 2 here], on Cannabinoid receptor 2, the inhibitory constant (Ki) stood at 190 nM. Further, the EC50 came to 780 nM on Cannabinoid receptor 1 [2] and 23 nM in test [1].

With `CCCCC/C=C\C/C=C\C/C=C\C/C=C\CCCC(=O)N[C@H]1C[C@H]1O`, the Ki at Cannabinoid receptor 2 was 190 nM. Moreover, the half-maximal effective concentration (EC50) in test [1] is 2400 nM. Besides, the Emax in test [3] worked out at 65.8%.

On to `CCCCC/C=C\C/C=C\C/C=C\C/C=C\CCCC(=O)N[C@H]1C[C@@H]1O`, for which, at Cannabinoid receptor 2, the Ki came to 290 nM. Further, the EC50 turned out to be 2550 nM on Cannabinoid receptor 1 [2] and 47 nM in test [1]. For the same compound, the Emax in test [3] is 75.7%.

Regarding `CCCCC/C=C\C/C=C\C/C=C\C/C=C\CCCC(=O)N[C@@H]1C[C@@H]1O` [listing 2 of 2 here], in test [3], the Emax was found to be 76.5%.

Turning to `CCCCC/C=C\C/C=C\C/C=C\C/C=C\CCCC(=O)N[C@@H]1C[C@H]1O` [listing 2 of 2 here], in test [3], the maximum response (Emax) came to 80.3%.

On to `CCCCCCCC/C=C\CCCCCCCC(=O)N[C@@H]1C[C@@H]1O` [listing 2 of 2 here], for which the maximal effect (Emax) in test [3] was found to be 62.5%.

For `CCCCCCCC/C=C\CCCCCCCC(=O)N[C@@H]1C[C@H]1O` [listing 2 of 2 here], in test [3], the maximal effect (Emax) was determined as 72.5%.

Take `CCCCCCCC/C=C\CCCCCCCC(=O)N[C@@H]1C[C@@H]1O` (racemic): on Cannabinoid receptor 2, the inhibition constant Ki was found to be 340 nM. Also, the EC50 in test [1] was 3700 nM.

As to `CCCCCCCC/C=C\CCCCCCCC(=O)N[C@@H]1C[C@H]1O` (racemic), the inhibition constant (Ki) at Cannabinoid receptor 2 was 380 nM. Further, the concentration for a half-maximal effect (EC50) in test [1] worked out at 60 nM.

With `CCCCC/C=C\C/C=C\C/C=C\C/C=C\CCCC(=O)N[C@@H]1C[C@@H]1O` (racemic), the Ki on Cannabinoid receptor 2 was determined as 150 nM. In addition, the concentration for a half-maximal effect (EC50) in test [1] amounted to 1900 nM.

Regarding `CCCCC/C=C\C/C=C\C/C=C\C/C=C\CCCC(=O)N[C@@H]1C[C@H]1O` (racemic), on Cannabinoid receptor 2, the inhibition constant Ki was 240 nM. Also, the EC50 in test [1] was 50 nM.

For the compound `CCCCCCCCCCCCCCCC(=O)N[C@@H]1C[C@@H]1O` (racemic), the Ki on Cannabinoid receptor 2 and at Cannabinoid receptor 1 [4] was greater than 10000 nM each time. In test [1], the EC50 stood at 26400 nM.

For the compound `CCCCCCCCCCCCCCCC(=O)N[C@@H]1C[C@H]1O` (racemic), the Ki at Cannabinoid receptor 2 and on Cannabinoid receptor 1 [4] was greater than 10000 nM in each case. The concentration for a half-maximal effect (EC50) in test [1] came to 40 nM.

In the case of `CCCCC/C=C\C/C=C\C/C=C\C/C=C\CCCC(=O)NCCO` [ANANDAMIDE], the EC50 in test [1] worked out at 200 nM.

Regarding `COc1cc(CNC(=O)CCCC/C=C/C(C)C)ccc1O` [CAPSAICIN], the inhibitory constant (Ki) on Cannabinoid receptor 2 was greater than 10000 nM.

With `CCCCCCC(C)(C)c1ccc([C@@H]2C[C@H](O)CC[C@H]2CCCO)c(O)c1` [CP-55940], in test [1], the 50% effective concentration (EC50) is 10 nM. The maximal effect (Emax) in test [3] came to 83%.

With `CCCCCCCC/C=C\CCCCCCCC(=O)NCCO` [OLEOYLETHANOLAMIDE], the Ki at Cannabinoid receptor 2 is greater than 10000 nM. For the same compound, the concentration giving a half-maximal response (EC50) in test [1] was found to be 3650 nM.

In the case of `CCCCCCCCCCCCCCCC(=O)NCCO` [PALMIDROL], the Ki on Cannabinoid receptor 2 and on Cannabinoid receptor 1 [4] was greater than 5000 nM throughout. In test [1], the EC50 is greater than 10000 nM.
